Experimental data taken from paper PMC6237275 (Chemical science, 2013).
Residues, ends and D or L forms follow the SMILES beside them.

Tests used:
[1] = tested on: CtBP1 homodimerization (CtBP1 fused to 434 repressor); experiment: CtBP1 reverse two-hybrid system; type: cell-based; details: for Target (homodimerization disrupted in RTHS): CtBP1 and CtBP2 RTHS, SICLOPPS; for Rank (top 3 CtBP1/CtBP2 inhibitors identified by SICLOPPS): ranked by drop spotting, CtBP1/CtBP2 RTHS
Procedure, shortened: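 E. coli reverse two-hybrid hosts carry SICLOPPS cyclic peptide library plasmids; only clones whose peptide disrupts CtBP homodimerization survive on selective media. For CtBP1, 104 surviving colonies were picked, and their plasmids were isolated and retransformed into the CtBP1 RTHS. For drop-spotting, 2.5 μL of serial cell dilutions go onto selective plates with and without […].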

[2] = tested on: CtBP2 homodimerization (CtBP2 fused to 434 repressor); experiment: CtBP2 reverse two-hybrid system; type: cell-based; details: arabinose-induced peptide production; 50 μM IPTG; minimal (selective) media
GST–CtBP1 / His–CtBP1 = experiment: GST pull down assay; type: biochemical; details: presence of NADH; 50 mM Tris–HCl pH 7.2 pull-down buffer
Procedure, shortened: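 Recombinant GST-CtBP1 and His-CtBP1 are expressed in E. coli and purified on glutathione or nickel resin, with 30 min 0.25 mM pyruvate on-resin to oxidize bound NADH. 10 mg mL−1 bacterial lysate blocks nonspecific binding.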

CtBP1 (His–CtBP1) = CtBP1 (His–CtBP1) (Homo sapiens, UniProt Q13363); experiment: FRET-based CtBP1/NADH-binding assay
lactate dehydrogenase = experiment: Lactate dehydrogenase activity; type: biochemical; details: at concentrations of up to 100 μM
MCF-7 cells [3] = experiment: Time-lapse video microscopy, peptide in medium, MCF-7; type: cell-based
Procedure, shortened: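 Cell-penetrating peptide or TAT alone goes into the medium of asynchronous MCF-7 cultures, imaged by time-lapse microscopy every 30 min for 65 h. Each cell's first mitosis is scored for abnormality (prolonged rounding, failed cytokinesis, death), with time in mitosis per cell. Total cell number increase is taken over the first 48 h. Fisher's exact test; experiments repeated at least twice.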

MCF-7 cells [4] = experiment: Microinjection and time-lapse video microscopy, MCF-7; type: cell-based
Procedure, shortened: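 MCF-7 cells are synchronized 48 h in 0.1% FCS, then released with 10% serum. At 20 h post-release, cells are microinjected in PBS with 70 kDa FITC-dextran (1 μg μL−1) plus peptide (50 μM) or GST-fusion protein (1 μg μL−1). Controls are FITC-dextran alone or non-injected cells. Time-lapse images every 30 min; first mitosis scored for abnormality and duration. Fisher's exact test.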

MDA-MB-453 cells = experiment: Microinjection and time-lapse video microscopy, MDA-MB-453; type: cell-based; details: microinjected 50 μM
colon cancer cells = details: ref [36]; cited from earlier work
breast cancer cells = details: ref [31]; cited from earlier work
CtBPs = details: high concentrations of MTOB; ref [37]; cited from earlier work
His–CtBP1 = experiment: Size exclusion chromatography of His–CtBP1; type: biochemical; details: increasing concentrations of NADH; Superdex 200, PBS
[5] = tested on: CtBP1/CtBP2 dimerization (CFP–CtBP1, YFP–CtBP2) in COS-7 cells; experiment: CtBP cellular compartmentalization assay; type: cell-based; details: 100 μM
Procedure, shortened: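 COS-7 cells transfected with CFP–CtBP1 (pSCFP3A-based) and YFP–CtBP2 (pSYFP2-based) expression vectors. Test compound as TAT conjugate (100 μM) or 100 μM TAT added to medium. Expression and co-localization were imaged by fluorescence microscopy, and cells were scored by line analysis for cytoplasmic CFP–CtBP1, with cell numbers counted. Fisher's exact test on contingency tables versus TAT-treated cells.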

MCF-7 cells [6] = experiment: Micronuclei assay, MCF-7; type: cell-based; details: up to 100 μM TAT; 48 h; >400 cells scored
Procedure, shortened: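 Peptides are added to the medium of asynchronous MCF-7 cultures, and cells are fixed after 48 h for micronuclei counting, with >400 cells scored per point. Data are mean ± SEM of triplicate wells from a representative of at least two independent experiments. One-way ANOVA with Tukey's post hoc test.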

CSCC[C@@H]1NC(=O)[C@H](CCCNC(=N)N)NC(=O)[C@H](C(C)C)NC(=O)[C@H](C(C)C)NC(=O)[C@H]([C@@H](C)O)NC(=O)[C@H](Cc2c[nH]c3ccccc23)NC(=O)CNC(=O)[C@H](CO)NC(=O)[C@H](Cc2ccc(O)cc2)NC1=O [CP61] (cyclo(GWTVVRMYS))
Target (homodimerization disrupted in RTHS) [1]: CtBP1/CtBP2
Survival on selective media / disruption of CtBP1 homodimerization ([1]; arabinose-induced peptide production, 50 μM IPTG, minimal (selective) media): Restoration of growth with arabinose
Rank (top 3 CtBP1/CtBP2 inhibitors identified by SICLOPPS) [1]: 1
Survival on selective media / disruption of CtBP2 homodimerization [2]: Restoration of growth with arabinose
Disruption of NADH-dependent association between GST–CtBP1 and His–CtBP1 (GST–CtBP1 / His–CtBP1): disrupted
Reduction of NADH-dependent FRET signal (CtBP1–NADH interaction) (CtBP1 (His–CtBP1); excitation 285 nm, emission 425 nm, 300 nM His–CtBP1, room temperature): reduced upon addition of CP61, in a dose-dependent manner
Mechanism of inhibition of NADH-binding (CtBP1 (His–CtBP1); maximum FRET signal at saturating NADH reduced in a CP61-dependent manner): allosteric mechanism for inhibition of NADH-binding
Effect on activity of lactate dehydrogenase (lactate dehydrogenase): no effect
Concentration inhibiting the cellular function of CtBPs (MCF-7 cells [3]; in cells (discussion summary)): 50 µM
Mitoses that were aberrant (MCF-7 cells [4]; microinjected 50 μM, MCF-7, control-injected 10.2%, P < 0.0001 (Fig. 8a)): 50.8%
Mean length of time in mitosis (MCF-7 cells [4]; microinjected 50 μM, MCF-7, control-injected 1.9 h (Fig. 8b)): 4 h
Length of time in mitosis (in words) (MDA-MB-453 cells; MDA-MB-453 (Fig. 8b)): did not affect the length of time MDA-MB-453 cells spent in mitosis
Percentage of mitoses that were aberrant (in words) (MDA-MB-453 cells; MDA-MB-453, P > 0.05 compared to control-injected): did not significantly affect the percentage of mitoses that were aberrant

CSCCC(=O)C(=O)O [MTOB, 2-keto-4-methylthiobutyrate]
Repression of pro-apoptotic gene BIK (colon cancer cells): reverse the repression of the pro-apoptotic gene BIK in colon cancer cells
Repression of multiple CtBP-targeted genes (breast cancer cells): reverse the repression of multiple CtBP-targeted genes in breast cancer cells
Recruitment of CtBPs to target promoters (CtBPs): inhibiting the recruitment of CtBPs to target promoters

NC(=O)C1=CN([C@@H]2O[C@H](COP(=O)(O)OP(=O)(O)OC[C@H]3O[C@@H](n4cnc5c(N)ncnc54)[C@H](O)[C@@H]3O)[C@@H](O)[C@H]2O)C=CC1 [NADH]
Monomer to dimer shift of CtBP1 (His–CtBP1): shifted to a peak corresponding to dimeric CtBP1 in a dose-dependent manner

GRKKRRQRRRPPQ [TAT]
Nuclear co-localization of CtBPs [5]: showed the expected co-localization with YFP–CtBP2 in the nucleus
Cells containing micronuclei (MCF-7 cells [6]): Approximately 7%
Increase in cell numbers (MCF-7 cells [3]; 50 μM, 48 hours): 111%

GST–CtBP^DD: construct encoding the central dimerization domain (110–359) of CtBP2
Cells with aberrant mitosis phenotype (MCF-7 cells [4]; protein injected at 1 μg μL−1 in PBS, MCF-7 (Fig. 7e)): 45%
Time in mitosis (in words) (MCF-7 cells [4]; protein injected at 1 μg μL−1 in PBS, MCF-7 (Fig. 7f)): increased the time in mitosis, in line with that observed in CP61-treated cells

SGW PLSTWY (head to tail) [CP68]
Target (homodimerization disrupted in RTHS) [1]: CtBP1/CtBP2
Rank (top 3 CtBP1/CtBP2 inhibitors identified by SICLOPPS) [1]: 2

SGW RLIRLY (head to tail) [CP65]
Target (homodimerization disrupted in RTHS) [1]: CtBP1/CtBP2
Rank (top 3 CtBP1/CtBP2 inhibitors identified by SICLOPPS) [1]: 3
